In assay [1] the target is Tyrosine-protein kinase JAK2 (Homo sapiens, UniProt O60674). Nature of the assay: Inhibition of JAK2 (unknown origin) incubated for 40 mins in presence of ATP by Kinase-glo luminescence assay. For orientation: Kinase-Glo measures the ATP left after a reaction by luminescence.
Assay [2] concerns the target T1, Tyrosine-protein kinase JAK3 (Homo sapiens, UniProt P52333).
T1 sequence (P52333 whole entry): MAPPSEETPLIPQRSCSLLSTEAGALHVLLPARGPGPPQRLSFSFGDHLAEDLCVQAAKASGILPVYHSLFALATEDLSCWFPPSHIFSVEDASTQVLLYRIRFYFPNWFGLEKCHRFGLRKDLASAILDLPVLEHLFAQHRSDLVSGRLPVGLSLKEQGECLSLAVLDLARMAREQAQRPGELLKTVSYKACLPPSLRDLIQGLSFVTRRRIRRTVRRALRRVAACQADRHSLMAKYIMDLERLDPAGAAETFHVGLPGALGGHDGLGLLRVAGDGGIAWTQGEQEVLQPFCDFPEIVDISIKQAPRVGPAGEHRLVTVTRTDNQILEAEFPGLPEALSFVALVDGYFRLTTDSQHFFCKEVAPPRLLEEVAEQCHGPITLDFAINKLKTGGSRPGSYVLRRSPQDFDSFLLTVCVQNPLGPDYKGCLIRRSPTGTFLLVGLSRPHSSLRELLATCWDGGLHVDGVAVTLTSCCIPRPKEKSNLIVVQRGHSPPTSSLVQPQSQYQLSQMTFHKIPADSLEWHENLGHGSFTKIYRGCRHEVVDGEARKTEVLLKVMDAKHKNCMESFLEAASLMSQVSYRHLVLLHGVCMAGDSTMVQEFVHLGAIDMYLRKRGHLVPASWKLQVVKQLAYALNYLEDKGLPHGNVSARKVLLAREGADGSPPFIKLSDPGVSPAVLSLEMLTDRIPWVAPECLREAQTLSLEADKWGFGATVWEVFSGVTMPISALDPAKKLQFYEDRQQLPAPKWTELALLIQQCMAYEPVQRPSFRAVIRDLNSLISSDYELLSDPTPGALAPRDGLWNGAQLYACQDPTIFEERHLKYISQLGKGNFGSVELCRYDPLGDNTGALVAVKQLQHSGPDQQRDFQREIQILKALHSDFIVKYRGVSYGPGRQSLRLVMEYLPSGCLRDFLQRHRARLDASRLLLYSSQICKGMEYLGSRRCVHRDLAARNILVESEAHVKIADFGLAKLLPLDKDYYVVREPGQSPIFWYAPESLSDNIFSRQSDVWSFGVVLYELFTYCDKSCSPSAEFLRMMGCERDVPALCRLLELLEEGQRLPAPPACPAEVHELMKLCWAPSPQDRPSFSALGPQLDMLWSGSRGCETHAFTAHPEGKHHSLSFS
Nature of the assay: Inhibition of JAK3 (unknown origin) incubated for 40 mins in presence of ATP by Kinase-glo luminescence assay.

A further assay concerns the target T2, Aurora kinase A (Homo sapiens, UniProt O14965).
T2 sequence (O14965 whole entry): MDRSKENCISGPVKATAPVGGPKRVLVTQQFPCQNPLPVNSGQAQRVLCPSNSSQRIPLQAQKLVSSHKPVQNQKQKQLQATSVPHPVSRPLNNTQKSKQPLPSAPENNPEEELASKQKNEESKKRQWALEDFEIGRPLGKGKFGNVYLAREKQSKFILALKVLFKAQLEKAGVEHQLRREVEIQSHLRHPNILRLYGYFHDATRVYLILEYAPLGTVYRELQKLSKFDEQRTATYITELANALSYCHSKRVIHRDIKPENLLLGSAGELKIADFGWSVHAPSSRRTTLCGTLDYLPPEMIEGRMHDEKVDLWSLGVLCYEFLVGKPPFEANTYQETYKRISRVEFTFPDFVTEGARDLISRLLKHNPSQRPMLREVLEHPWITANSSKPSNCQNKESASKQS
Nature of the assay: Inhibition of Aurora A (unknown origin) incubated for 40 mins in presence of ATP by Kinase-glo luminescence assay.

Assay [3] is described as follows: Cytotoxicity against HCoEpiC assessed as reduction in cell growth measured after 72 hrs by CCK8 assay. Conditions: Homo sapiens.
Another assay concerns HUVEC. Nature of the assay: Cytotoxicity against HUVEC assessed as reduction in cell growth measured after 72 hrs by CCK8 assay. Format: cell-based. Conditions: Homo sapiens. For orientation: Formazan colour is commonly taken as a measure of viable cells.
For a further assay, the target named is JAK2/JAK3 (Homo sapiens) (UniProt P52333+O60674). Nature of the assay: Inhibition of JAK2/3 in human HCT116 cells assessed as inhibition of STAT5 phosphorylation at 1 to 20 uM measured after 48 hrs by Western blot analysis. To be noted: HCT-116, dose 1-20 µM. The format is cell-based. The procedure, abridged:
(§1)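 K562 or HCT116 cells treated 48 h at 1, 10 and 20 µM alongside untreated control; lysed in cold RIPA, protein by BCA, SDS-PAGE, nitrocellulose transfer, 5% milk block, primary antibody overnight at 4 °C, secondary 1 h; p-Aurora A, p-Aurora B, p-STAT3, p-STAT5 probed with GAPDH loading control.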
On the technique in general: A western blot detects proteins with antibodies after separation by electrophoresis.

Assay [4] concerns the target T3, Aurora kinase B (Homo sapiens, UniProt Q96GD4). Nature of the assay: Inhibition of Aurora B phosphorylation in human K562 cells incubated for 48 hrs by Western blot analysis. The format is cell-based. To be noted: dose 1-20 µM. The procedure, abridged:
as §1

The target of assay [5] is T4, Aurora kinase A (Homo sapiens) (UniProt O14965).
T4 sequence (whole entry): T2 sequence (O14965 whole entry)
Nature of the assay: Inhibition of Aurora A phosphorylation in human HCT116 cells incubated for 48 hrs by Western blot analysis. To be noted: HCT-116, dose 1-20 µM. The format is cell-based. An outline of the steps: as §1

For assay [6], the target named is T3, Aurora kinase B. Nature of the assay: Inhibition of Aurora B phosphorylation in human HCT116 cells incubated for 48 hrs by Western blot analysis. The format is cell-based. Conditions: HCT-116, dose 1-20 µM. The procedure, abridged: as §1
In assay [7] the test system is K562. Nature of the assay: Cell cycle arrest in human K562 cells assessed as accumulation of diploid cells at S phase at 10 uM incubated for 48 hrs by propidium iodide staining based flow cytometric analysis (reference value: 35.94 %). Format: functional.
Assay [8] relates to K562. Nature of the assay: Cell cycle arrest in human K562 cells assessed as accumulation at […] phase at 10 uM incubated for 48 hrs by propidium iodide staining based flow cytometric analysis (reference value: 1.90 %). Format: functional.
Assay [9] deals with K562. Nature of the assay: Cell cycle arrest in human K562 cells assessed as accumulation of diploid cells at S phase at 20 uM incubated for 48 hrs by propidium iodide staining based flow cytometric analysis (reference value: 35.94 %). Format: functional.
Assay [10] has as its system HCT-116. Nature of the assay: Cell cycle arrest in human HCT116 cells assessed as accumulation of diploid cells at G1 phase at 1 uM incubated for 48 hrs by propidium iodide staining based flow cytometric analysis (reference value: 77.62 %). The format is functional.
Assay [11] concerns HCT-116. Nature of the assay: Cell cycle arrest in human HCT116 cells assessed as accumulation at […] phase at 1 uM incubated for 48 hrs by propidium iodide staining based flow cytometric analysis (reference value: 2.01 %). The format is functional.
In assay [12] the test system is HCT-116. Nature of the assay: Cell cycle arrest in human HCT116 cells assessed as accumulation of diploid cells at G1 phase at 10 uM incubated for 48 hrs by propidium iodide staining based flow cytometric analysis (reference value: 77.62 %). Format: functional.
In assay [13] the test system is HCT-116. Nature of the assay: Cell cycle arrest in human HCT116 cells assessed as accumulation of diploid cells at G2 phase at 10 uM incubated for 48 hrs by propidium iodide staining based flow cytometric analysis (reference value: 10.46 %). The format is functional.

As usually defined, the IC50 is the point on the concentration scale where inhibition reaches its midpoint.

Active and inactive are the calls of the source. The calls are words filed in the database; no cut-off is given here.

T3 sequence (Q96GD4 whole entry): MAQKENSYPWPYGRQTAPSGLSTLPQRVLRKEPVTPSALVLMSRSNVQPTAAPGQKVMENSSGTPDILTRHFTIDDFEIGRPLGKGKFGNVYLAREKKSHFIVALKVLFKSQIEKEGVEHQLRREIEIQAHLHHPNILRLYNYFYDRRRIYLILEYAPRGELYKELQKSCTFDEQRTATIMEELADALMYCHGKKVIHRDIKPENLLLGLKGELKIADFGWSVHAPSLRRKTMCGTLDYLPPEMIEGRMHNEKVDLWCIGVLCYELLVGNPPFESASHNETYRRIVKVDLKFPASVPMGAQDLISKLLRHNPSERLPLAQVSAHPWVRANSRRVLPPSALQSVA
JAK2/JAK3 (Homo sapiens), sequence (O60674 whole entry, looked up, one chain of several): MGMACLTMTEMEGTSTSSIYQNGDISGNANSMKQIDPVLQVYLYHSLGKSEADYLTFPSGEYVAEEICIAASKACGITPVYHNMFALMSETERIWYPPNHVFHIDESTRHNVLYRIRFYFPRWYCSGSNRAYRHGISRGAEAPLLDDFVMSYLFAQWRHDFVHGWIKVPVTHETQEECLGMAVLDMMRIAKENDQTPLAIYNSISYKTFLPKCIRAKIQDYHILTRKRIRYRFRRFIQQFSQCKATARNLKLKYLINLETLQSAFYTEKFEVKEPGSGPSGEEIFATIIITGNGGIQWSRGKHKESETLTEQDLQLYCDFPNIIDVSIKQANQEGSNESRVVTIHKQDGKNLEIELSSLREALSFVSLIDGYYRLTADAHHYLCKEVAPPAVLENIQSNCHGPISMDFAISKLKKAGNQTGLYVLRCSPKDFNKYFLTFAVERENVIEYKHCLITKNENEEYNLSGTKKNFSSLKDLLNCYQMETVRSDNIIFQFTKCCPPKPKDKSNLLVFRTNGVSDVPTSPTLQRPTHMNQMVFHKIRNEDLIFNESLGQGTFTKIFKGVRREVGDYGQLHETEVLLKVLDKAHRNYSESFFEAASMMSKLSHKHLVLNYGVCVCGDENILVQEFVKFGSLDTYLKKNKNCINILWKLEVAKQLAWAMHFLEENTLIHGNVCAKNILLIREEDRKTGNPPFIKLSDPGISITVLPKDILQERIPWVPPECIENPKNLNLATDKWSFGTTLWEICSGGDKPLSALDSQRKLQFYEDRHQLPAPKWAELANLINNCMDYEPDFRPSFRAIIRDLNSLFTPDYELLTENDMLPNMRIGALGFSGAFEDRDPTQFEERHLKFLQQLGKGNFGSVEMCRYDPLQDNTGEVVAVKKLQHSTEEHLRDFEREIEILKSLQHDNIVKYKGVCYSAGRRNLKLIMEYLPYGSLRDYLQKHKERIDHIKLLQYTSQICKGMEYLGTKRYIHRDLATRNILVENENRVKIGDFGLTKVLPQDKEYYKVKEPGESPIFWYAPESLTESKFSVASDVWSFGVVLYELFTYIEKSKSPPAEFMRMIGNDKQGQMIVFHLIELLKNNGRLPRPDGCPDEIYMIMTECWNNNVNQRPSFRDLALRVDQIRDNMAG
Tyrosine-protein kinase JAK2, sequence (O60674 whole entry): as the sequence (O60674 whole entry, looked up, one chain of several) above

Consider `O=C(Nc1c[nH]nc1-c1nc(-c2ccc(CN3CCOCC3)cc2)c[nH]1)c1cccc(Cl)c1`, for which the IC50 in assay [1] was 166 nM; in [2], 57 nM; at Aurora kinase A, 939 nM; in assay [3] it was 31500 nM; in the assay with HUVEC, 29000 nM. Besides, at JAK2/JAK3 (Homo sapiens), the inhibition result was “Active”. The inhibition entry (at Aurora kinase B [4]; in assay [5]; at Aurora kinase B [6]) was “Dose-dependent effect” each time. Further, the Activity in the assay with K562 [7] amounted to 35.86%; with K562 [8] it was 2.09%; in the assay on K562 [9] it was 35.1%; with HCT-116 [10], 72.2%; in the assay on HCT-116 [11] it was 2%; in the assay with HCT-116 [12], 66.57%. Besides, in the assay with HCT-116 [13], the Activity was 16.16%.

(Values after ChEMBL document CHEMBL4706620, “Design, synthesis, biological activity evaluation of 3-(4-phenyl-1H-imidazol-2-yl)-1H-pyrazole derivatives as potent JAK 2/3 and aurora A/B kinases multi-targeted inhibitors” (Eur J Med Chem, 2021).)
